Screens deposited in PubChem BioAssay by Broad Institute.
DENV2 CPE: inhibitors of DENV2 cytopathic effect, primary screen, cell-based, plate reader, single concentration; CPE inhibition, % at 9.99 µM; 350,000 compounds, 1.7% hits; DENV2-infected cells, cytopathic effect rescue; in the data active means CPE inhibition above about 20%, passing the limit was not always enough; inconclusive means no clear call, values can overlap the other calls; tested in BHK-21 cells;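 further: 0% = median of neutral control wells and 100% = median of positive control wells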
ERp5 block: inhibitors of ERp5-driven insulin aggregation, primary screen, biochemical, turbidity, absorbance 650 nm, single point; inhibition, % at 9.99 µM; 90 min; 350,000 compounds, 0.05% hits;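 active means mean replicate inhibition above about 25%, with every replicate also reaching it, limit read from the data, passing the limit was not always enough; inconclusive means only one of those two criteria met; inactive means neither criterion met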
Cneo AK release: Cryptococcus neoformans cell lysis inducers, primary screen, AK release luminescence, single concentration; lysis activity, % at 15 µM; C. neoformans lysis, adenylate kinase release luminescence, 4 h; normalised: neutral wells 0, clomiphene wells 100; 360,000 compounds, 0.2% hits;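 active means mean lysis activity across replicates of at least 80%, whatever share of replicates individually reach that level; inactive means mean lysis activity below 80%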
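Material – log-phase Cryptococcus neoformans yeast cells · Input – 5 × 10^6 yeast cells/mL · Medium – fresh YPD growth medium · Doses – single compound concentration per well · Timing – static 4 h at 37 °C with compound, 1 h detection · Detection – adenylate kinase release luminescence · Read-out – signal increase indicating cell lysis · Control set – Clomiphene as positive lysis control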
C2C12 statin: suppressors of statin myotoxicity in C2C12 myotubes, primary screen, cell-based, single point, plate reader; C2C12 myotubes + simvastatin, ATP luminescence, 48 h; scaled: DMSO 0, geranylgeraniol control 100; rescue of ATP level, % at 7.49 µM; 330,000 compounds, 0.78% hits; AID 602340, 2012;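 active means mean ATP rescue above about 67%, or every replicate alone reaching that limit, limit read from the data, passing the limit was not always enough; inconclusive means no clear call, values can overlap the other calls; inactive means mean under the limit and some replicate under it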;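 further: myotubes were challenged with 10 µM simvastatin during compound exposure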
CFTR F508del cor: F508del CFTR correction, initial screen, CFBE line, single point. CFBE cells, YFP halide quenching; stimulated with forskolin plus potentiator P3; % fluorescence drop versus neutral controls. activity (quench increase), % at 7.58 µM. 350,000 compounds, 0.36% hits. AID 720511, 2013;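 active means mean added fluorescence quench of at least 8% versus neutral control, with both replicates also reaching 8%; inconclusive means only one of the mean or replicate conditions met; inactive means mean below 8% and not both replicates reaching 8%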;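 further: cells transiently co-express mutant CFTR-F508del with the halide-sensitive YFP; corrector assay measuring rescue of mutant channel to the surface after 24 h compound exposure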
PDI inh: inhibitors of human PDI, primary screen, biochemical, turbidity, single point, plate reader; Protein disulfide-isomerase (Homo sapiens), P07237; PDI insulin aggregation turbidity, A650, 90 min; inhibition, % at 10 µM; 350,000 compounds, 0.052% hits; AID 588391, 2011;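 active means mean inhibition across replicates of 30% or more, whatever share of single replicates reach that level; inconclusive means mean inhibition below 30% while every single replicate reaches 30%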
Target sequence (P07237 whole entry, looked up): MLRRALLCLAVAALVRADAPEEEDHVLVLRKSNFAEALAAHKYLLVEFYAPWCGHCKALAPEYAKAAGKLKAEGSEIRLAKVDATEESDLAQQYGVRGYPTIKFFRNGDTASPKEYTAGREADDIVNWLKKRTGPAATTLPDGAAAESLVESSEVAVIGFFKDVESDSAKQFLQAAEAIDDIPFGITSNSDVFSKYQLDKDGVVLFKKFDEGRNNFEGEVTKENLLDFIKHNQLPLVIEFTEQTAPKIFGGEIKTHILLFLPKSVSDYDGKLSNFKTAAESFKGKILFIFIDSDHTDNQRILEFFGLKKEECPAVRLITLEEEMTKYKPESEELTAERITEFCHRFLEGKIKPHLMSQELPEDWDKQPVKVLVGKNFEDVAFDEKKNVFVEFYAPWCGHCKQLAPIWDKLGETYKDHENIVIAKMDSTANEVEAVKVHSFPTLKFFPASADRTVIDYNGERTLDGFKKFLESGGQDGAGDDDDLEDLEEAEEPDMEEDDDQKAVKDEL
Active calls of the source: *; ? = inconclusive; nt = not tested or not shown. Rows were chosen to be rich in hits. Some 2.3% of all compounds tested hit in one or more screens of this group.

SMILES	DENV2 CPE	ERp5 block	Cneo AK release	C2C12 statin	CFTR F508del cor	PDI inh
CCC(=O)N1C[C@@H](C)[C@H](OC)CN(C)C(=O)c2ccc(NC(=O)c3ccccc3)cc2OC[C@@H]1C	1.1	-1.2	0.0	6.3	-3.0	nt
COc1ccc(NC(=O)Nc2ccc3c(c2)C(=O)N([C@@H](C)CO)C[C@@H](C)[C@@H](CN(C)Cc2ccccc2)OCCCC[C@H](C)O3)cc1	42.3*	0.9	-0.5	nt	0.6	nt
Cc1noc(C)c1NC(=O)Nc1ccc2c(c1)C(=O)N([C@@H](C)CO)C[C@H](C)[C@@H](CN(C)C(=O)CCCN(C)C)OCCCC[C@@H](C)O2	86.3*	-4.6	0.1	10.6	-4.9	nt
C[C@H](CO)N1C[C@H](C)[C@@H](CN(C)C(=O)Nc2cccc3ccccc23)Oc2ccc(NC(=O)CCC(F)(F)F)cc2CC1=O	7.4	4.7	0.1	-15.6	0.1	nt
C[C@@H]1CN([C@@H](C)CO)S(=O)(=O)c2ccc(C#C[C@@H](C)O)cc2O[C@H]1CN(C)CC1CCCC1	21.0*	-2.6	2.3	-172.3	0.9	nt
Cc1noc(C)c1NC(=O)N(C)C[C@@H]1Oc2c(cccc2N(C)C)C(=O)N([C@@H](C)CO)C[C@H]1C	0.0	-1.8	-8.9	30.9	1.8	nt
C[C@@H]1CN([C@H](C)CO)S(=O)(=O)c2ccc(-c3cccc(C(=O)N(C)C)c3)cc2O[C@H]1CN(C)C(=O)Cc1ccccn1	-6.3	17.1	-11.7	-2.8	-1.2	nt
COc1cccc(-c2ccc([C@H]3[C@@H](CO)N4C(=O)CN(C(=O)C5CCCCC5)C[C@@H]34)cc2)c1	-2.0	3.5	nt	nt	-1.9	nt
O=C(c1ccccc1)c1ccc(OCC(O)CN2CCN(S(=O)(=O)N3CCCCC3)CC2)cc1 (stereo not given)	nt	nt	-0.3	77.3*	nt	13.1
C/C(=N\NC(=O)c1ccccc1O)c1cccc(NC(=O)c2ccccc2)c1	3.3	4.8	-2.9	-2.1	2.4	5.9
Nc1cccnc1Oc1ccc(F)cc1	0.0	-2.4	nt	1.5	-0.6	-5.9
CCCNC(=O)N1C[C@H]2[C@@H](c3ccccc31)[C@@H](CO)N2Cc1ccc(OC)cc1	1.5	8.2	-0.6	-1.0	0.7	nt
COCC(=O)Nc1ccc2c(c1)C(=O)N(C)C[C@H](OC)[C@H](C)CN(C(=O)c1ccccn1)[C@@H](C)CO2	65.3*	6.5	-3.9	9.6	1.3	nt
COc1cccc(S(=O)(=O)N(C)C[C@@H]2OCc3ccccc3-c3ccccc3C(=O)N([C@@H](C)CO)C[C@@H]2C)c1	-1.3	6.7	99.9*	nt	-2.6	nt
C[C@H]1CN([C@@H](C)CO)C(=O)c2cc(-c3cncnc3)cnc2O[C@H]1CN(C)C(=O)Cc1ccccc1	2.4	0.7	44.6	4.4	-1.0	nt
Cc1noc(C)c1NC(=O)N(C)C[C@H]1OCCCC[C@H](C)Oc2ccc(NS(=O)(=O)c3ccccc3)cc2C(=O)N([C@@H](C)CO)C[C@@H]1C	0.0	-0.7	0.8	nt	0.1	nt
COc1ccc(-c2ccc3c(c2)[C@H]2[C@H](CCN2S(=O)(=O)c2ccc(OC)cc2)[C@H](CO)N3)cc1	54.4*	nt	44.0	-26.8	2.9	nt
O=S(=O)(c1ccccc1)N1CCCCN2[C@@H](CO)[C@H](c3ccc(C#Cc4ccccc4)cc3)[C@@H]2C1	22.4*	1.1	1.8	nt	2.7	nt
CCOC(=O)N1CCN(C(=O)C(c2ccccc2)c2ccccc2)CC1	nt	nt	nt	114.8*	nt	-7.0
CCC(=O)N1C[C@@H](C)[C@@H](OC)CN(C)C(=O)c2ccc(NC(=O)Nc3ccccc3)cc2OC[C@@H]1C	3.8	3.3	-0.2	3.5	0.4	nt
C[C@@H]1CCCCO[C@H](CN(C)Cc2ccc(Cl)c(Cl)c2)[C@@H](C)CN([C@@H](C)CO)C(=O)c2cc(NS(=O)(=O)c3ccc(F)cc3)ccc2O1	30.9*	-8.9	nt	nt	5.6	nt
